ChEMBL document CHEMBL1157803 (J Med Chem, 2010)
Calls of active or inactive are those of the source. The calls are words filed in the database; no cut-off is given here.

Key:
Trypanosoma cruzi [1] = assay: Antitrypanosomal activity against Trypanosoma cruzi Tulahuen amastigotes infected in […] 3T3 cells after 7 days by alamar blue assay; format: functional, organism-based; conditions: NIH3T3, 168 h
Outline: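 T. cruzi amastigotes grown inside mammalian host 3T3 cells were exposed to compounds to measure parasite killing.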

[2] = Inhibition of rat recombinant PFT expressed in insect Sf9 cells by scintillation proximity assay
Trypanosoma cruzi [3] = assay: Ratio of EC50 for tipifarnib to drug for antitrypanosomal activity against Trypanosoma cruzi Tulahuen amastigotes infected in […] 3T3 cells after 7 days by alamar blue assay; format: functional, NIH3T3
Cytochrome P450 3A4 = Cytochrome P450 3A4 (Homo sapiens, UniProt P08684); assay: Inhibition of human recombinant CYP3A4; format: ADME
[4] = target: Sterol 14-alpha demethylase (Trypanosoma cruzi (strain CL Brener)) (UniProt Q7Z1V1); assay: Binding affinity to Trypanosoma cruzi recombinant lanosterol 14-alpha-demethylase by optical spectroscopy
Outline: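 Recombinant T. cruzi lanosterol 14α-demethylase at 1.4 μM was titrated with 0.2–2 μM compound. Binding was followed by difference optical spectroscopy of the visible heme Soret band.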

Sequence of Cytochrome P450 3A4 (P08684 whole entry): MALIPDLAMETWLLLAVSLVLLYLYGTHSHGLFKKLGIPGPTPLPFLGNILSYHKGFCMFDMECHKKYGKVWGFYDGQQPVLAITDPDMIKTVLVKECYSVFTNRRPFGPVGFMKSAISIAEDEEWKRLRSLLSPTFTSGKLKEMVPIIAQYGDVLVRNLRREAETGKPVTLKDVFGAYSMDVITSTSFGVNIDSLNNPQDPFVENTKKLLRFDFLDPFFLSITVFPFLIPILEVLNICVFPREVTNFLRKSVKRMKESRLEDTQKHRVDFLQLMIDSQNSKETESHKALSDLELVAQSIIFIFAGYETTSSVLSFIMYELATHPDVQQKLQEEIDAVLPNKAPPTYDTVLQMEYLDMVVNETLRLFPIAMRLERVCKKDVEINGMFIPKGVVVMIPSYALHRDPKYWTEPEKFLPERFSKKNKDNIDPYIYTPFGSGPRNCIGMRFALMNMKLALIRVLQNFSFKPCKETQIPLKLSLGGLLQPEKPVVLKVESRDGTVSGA
Sequence of Sterol 14-alpha demethylase (Trypanosoma cruzi (strain CL Brener)) (Q7Z1V1 whole entry, looked up): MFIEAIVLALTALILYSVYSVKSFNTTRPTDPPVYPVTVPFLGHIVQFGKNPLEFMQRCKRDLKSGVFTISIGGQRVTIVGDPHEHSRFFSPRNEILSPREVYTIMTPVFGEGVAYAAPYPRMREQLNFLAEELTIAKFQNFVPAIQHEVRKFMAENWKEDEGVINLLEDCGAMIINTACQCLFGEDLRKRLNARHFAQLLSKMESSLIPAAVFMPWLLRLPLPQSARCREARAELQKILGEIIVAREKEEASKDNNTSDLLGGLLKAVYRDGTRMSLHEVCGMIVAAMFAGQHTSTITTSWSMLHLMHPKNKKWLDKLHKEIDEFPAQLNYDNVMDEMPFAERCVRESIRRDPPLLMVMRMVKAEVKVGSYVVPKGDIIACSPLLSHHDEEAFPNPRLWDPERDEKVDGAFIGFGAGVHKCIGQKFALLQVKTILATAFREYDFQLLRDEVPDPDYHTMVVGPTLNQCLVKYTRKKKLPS

Compound	EC50 (Trypanosoma cruzi [1])	IC50 [2]	Ratio EC50 (Trypanosoma cruzi [3])	IC50 (Cytochrome P450 3A4)	Activity [4]
CCn1cncc1C(OC)(c1ccc(Cl)cc1)c1ccc2c(c1)c(-c1cccc(Cl)c1)cc(=O)n2C (centres undefined)	3 nM	970 nM			
COC(c1ccc(C)cc1)(c1ccc2c(c1)c(-c1cccc(Cl)c1)cc(=O)n2C)c1cncn1C (centres undefined)	3 nM				
Cn1cncc1[C@@](N)(c1ccc(Cl)cc1)c1ccc2c(c1)c(-c1cccc(Cl)c1)cc(=O)n2C [TIPIFARNIB]		0.7 nM			
CCCOC(c1ccc(Cl)cc1)(c1ccc2c(c1)c(-c1cccc(Cl)c1C)cc(=O)n2C)c1cncn1C (centres undefined)	69 nM	> 5000 nM			
Cn1cncc1C(O)(c1ccc(Cl)cc1)c1ccc2c(c1)c(-c1cccc(Cl)c1)cc(=O)n2C (centres undefined)	17 nM	8 nM			
COC(c1ccc(Cl)cc1)(c1ccc2c(c1)c(-c1ccccc1C)cc(=O)n2C)c1cncn1C (centres undefined)	0.7 nM	3260 nM			
COC(c1ccc(Cl)cc1)(c1ccc2c(c1)c(-c1cccc(Cl)c1C)cc(=O)n2C)c1cncn1C (centres undefined)	0.6 nM	> 5000 nM	10		
COC(c1ccc(Cl)cc1)(c1ccc2c(c1)c(-c1cccc(C(F)(F)F)c1)cc(=O)n2C)c1cncn1C (centres undefined)	12 nM	1320 nM			
COC(c1ccc(Cl)cc1)(c1ccc2c(c1)c(-c1c(C)cccc1C)cc(=O)n2C)c1cncn1C (centres undefined)	1.8 nM	> 10000 nM			
COC(c1ccc(Cl)cc1)(c1ccc2c(c1)c(-c1ccccc1F)cc(=O)n2C)c1cncn1C (centres undefined)	0.8 nM	1870 nM			
COC(c1ccc(Cl)cc1)(c1ccc2c(c1)c(-c1cccc(Cl)c1)cc(=O)n2C)c1cncn1C (centres undefined)	3.1 nM	65 nM			
COC(c1ccc(Cl)cc1)(c1ccc2c(c1)c(-c1ccc(Cl)cc1)cc(=O)n2C)c1cncn1C (centres undefined)	0.82 nM	6040 nM		923 nM	
COC(c1ccc(Cl)cc1)(c1ccc2c(c1)c(-c1c(Cl)cccc1Cl)cc(=O)n2C)c1cncn1C (centres undefined)	3.21 nM	> 10000 nM			
CCn1cncc1C(NC)(c1ccc(Cl)cc1)c1ccc2c(c1)c(-c1cccc(Cl)c1)cc(=O)n2C (centres undefined)	100 nM	66 nM			
COC(c1ccc(Cl)cc1)(c1ccc2c(c1)c(-c1cccc(C)c1)cc(=O)n2C)c1cncn1C (centres undefined)	1.2 nM	85 nM			
COC(c1ccc(Cl)cc1)(c1ccc2c(c1)c(-c1cc(C)cc(C)c1)cc(=O)n2C)c1cncn1C (centres undefined)	1.4 nM	470 nM			
COC(c1ccc(Cl)cc1)(c1ccc2c(c1)c(-c1ccccc1)cc(=O)n2C)c1cncn1C (centres undefined)	0.8 nM	330 nM		2350 nM	

Compound	EC50 (Trypanosoma cruzi [1])	IC50 [2]	Ratio EC50 (Trypanosoma cruzi [3])	IC50 (Cytochrome P450 3A4)	Activity [4]
CCn1cncc1C(O)(c1ccc(Cl)cc1)c1ccc2c(c1)c(-c1cccc(Cl)c1)cc(=O)n2C (centres undefined)	228 nM	30 nM			
COC(c1ccc(Cl)cc1)(c1ccc2c(c1)c(-c1ccc(C)cc1)cc(=O)n2C)c1cncn1C (centres undefined)	2 nM	410 nM			
COC(c1ccc(C(F)(F)F)cc1)(c1ccc2c(c1)c(-c1cccc(Cl)c1)cc(=O)n2C)c1cncn1C (centres undefined)	5 nM				
COC(c1ccc(Cl)cc1)(c1ccc2c(c1)c(-c1ccccc1C(F)(F)F)cc(=O)n2C)c1cncn1C (centres undefined)	0.8 nM	> 5000 nM			
COC(c1ccc2ccccc2c1)(c1ccc2c(c1)c(-c1cccc(Cl)c1)cc(=O)n2C)c1cncn1C (centres undefined)	2.2 nM	2300 nM			
CCc1ccc(C(OC)(c2ccc3c(c2)c(-c2cccc(Cl)c2)cc(=O)n3C)c2cncn2C)cc1 (centres undefined)	10 nM				
CCOC(c1ccc(Cl)cc1)(c1ccc2c(c1)c(-c1cccc(Cl)c1C)cc(=O)n2C)c1cncn1C (centres undefined)	27 nM	> 10000 nM			
Cc1c(Cl)cccc1-c1cc(=O)n(C)c2ccc(C(O)(c3ccc(Cl)cc3)c3cncn3C)cc12 (centres undefined)	112 nM	796 nM			
COC(c1ccc(Cl)cc1)(c1ccc2c(c1)c(-c1cccc(Cc3ccccc3)c1)cc(=O)n2C)c1cncn1C (centres undefined)	83 nM				
COC(c1ccc(Cl)cc1)(c1ccc2c(c1)c(-c1cccc(-c3ccccc3)c1)cc(=O)n2C)c1cncn1C (centres undefined)	320 nM				
CCn1cncc1C(N)(c1ccc(Cl)cc1)c1ccc2c(c1)c(-c1cccc(Cl)c1)cc(=O)n2C (centres undefined)	118 nM	28 nM			
COC(c1ccc(Cl)cc1)(c1ccc2c(c1)c(-c1cccc(F)c1)cc(=O)n2C)c1cncn1C (centres undefined)	1.1 nM	343 nM			
CNC(c1ccc(Cl)cc1)(c1ccc2c(c1)c(-c1cccc(Cl)c1C)cc(=O)n2C)c1cncn1C (centres undefined)	5 nM	957 nM			
COC(c1ccc(C(C)C)cc1)(c1ccc2c(c1)c(-c1cccc(Cl)c1)cc(=O)n2C)c1cncn1C (centres undefined)	33 nM				
COC(c1ccc(Cl)cc1)(c1ccc2c(c1)c(-c1ccc(F)cc1)cc(=O)n2C)c1cncn1C (centres undefined)	0.5 nM	991 nM			
COC(c1ccc(Cl)cc1)(c1ccc2c(c1)c(-c1c(F)cccc1F)cc(=O)n2C)c1cncn1C (centres undefined)	0.31 nM	> 10000 nM		275 nM	Active
